Source: ChEMBL document CHEMBL1122207, “Antitumor agents. 2. Bisguanylhydrazones of anthracene-9,10-dicarboxaldehydes” (1982)

What was measured:
Type in all cases: functional
Mus musculus [1] = experiment: Percent increase in median life span of BDF1 mice with P-388 leukemia at dose 300 mg/kg administered intraperitoneally; details: BDF1, P388, ip, route intraperitoneal
Mus musculus [2] = experiment: Percent increase in median life span of BDF1 mice with B-16 melanoma at dose 300 mg/kg administered intraperitoneally; details: BDF1, B16, ip, route intraperitoneal
Procedure, shortened: (§1)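 BDF1 mice were implanted ip with a homogenate from 0.05 g of B-16 melanoma. Ip dosing ran on days 1-9, starting 24 h after implant, in dose-response studies following NCI protocols. The read-out was percent increase in life span (ILS). T/C ≥125% was taken as significant.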

Mus musculus [3] = organism: Mus musculus; experiment: Anticancer activity measured as the number of survivors of the total treated mice with P-388 leukemia at 30 days.
Procedure, shortened: (§2)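 BDF1 or CDF1 mice given 10^6 ascitic P-388 leukemia cells ip, then treated ip on days 1, 5 and 9. Cures are survivors over total treated at 30 days.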

Mus musculus [4] = organism: Mus musculus; experiment: Cures is the number of survivors of the total treated mice (10) with B-16 melanoma, at 60 days.
Procedure, shortened: (§3)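 BDF1 mice were implanted ip with a homogenate from 0.05 g of B-16 melanoma and dosed ip on days 1-9. Cures are survivors over total at 60 days.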

Mus musculus [5] = experiment: Percent increase in median life span of BDF1 mice with Colon 26 at dose 3.1 mg/kg administered intraperitoneally; 1, 5, 9 days of ip treatment relative to tumor inoculation; details: BDF1, Colon 26, ip, 216 h, route intraperitoneal
Mus musculus [6] = experiment: Percent increase in median life span of BDF1 mice with advanced L-1210 leukemia at dose 6.2 mg/kg administered intraperitoneally; treatment day +2 iv; details: L1210
Mus musculus [7] = experiment: Percent increase in median life span of BDF1 mice with madison lung 109 leukemia administered intraperitoneally
Mus musculus [8] = experiment: Percent increase in median life span of BDF1 mice with P-388 leukemia at dose 6.25 mg/kg administered intraperitoneally; 1, 5, 9 days of ip treatment relative to tumor inoculation; details: BDF1, P388, ip, 216 h, route intraperitoneal
Procedure, shortened: (§4)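 BDF1 or CDF1 mice given 10^6 ascitic leukemia cells ip, then dosed ip on days 1, 5 and 9. Read-out is percent increase in life span versus untreated controls. Cures were scored as survivors/total at 30 days; when cures reached 50% or more, the run was extended until a specific ILS could be calculated. T/C ≥125% counted as significant.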

Mus musculus [9] = organism: Mus musculus; experiment: Cures is the number of survivors of the total treated mice (6) with advanced L-1210 leukemia, at 30 days.
Procedure, shortened: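 Advanced L-1210 leukemia, with ip treatment on days 5, 9 and 13 relative to tumor inoculation.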

Mus musculus [10] = experiment: Percent increase in median life span of BDF1 mice with advanced P-388 leukemia at dose 12.5 mg/kg administered intraperitoneally; 4, 8, 12 days of ip treatment relative to tumor inoculation; details: P388, ip, 288 h, route intraperitoneal
Mus musculus [11] = experiment: Percent increase in median life span of BDF1 mice with B-16 melanoma at dose 3 mg/kg administered intraperitoneally; 1-9 days of ip treatment relative to tumor inoculation; details: BDF1, B16, ip, route intraperitoneal; procedure, shortened: as §1
Mus musculus [12] = organism: Mus musculus; experiment: Cures is the number of survivors of the total treated mice (8) with Colon 26, at 60 days.
Mus musculus [13] = experiment: Percent tumor inhibition at non-lethal dose was determined in BDF1 mice with madison lung 109 leukemia; 1, 5, 9 days of sc treatment relative to tumor inoculation
Mus musculus [14] = experiment: Percent increase in median life span of BDF1 mice with P-388 leukemia at dose 25 mg/kg administered intraperitoneally; 1, 5, 9 days of ip treatment relative to tumor inoculation; details: BDF1, P388, ip, 216 h, route intraperitoneal; procedure, shortened: as §4
Mus musculus [15] = experiment: Percent increase in median life span of BDF1 mice with advanced P-388 leukemia at dose 25 mg/kg administered intraperitoneally; 4, 8, 12 days of ip treatment relative to tumor inoculation; details: P388, ip, 288 h, route intraperitoneal
Mus musculus [16] = experiment: Percent increase in median life span of BDF1 mice with Colon 26 at dose 12.5 mg/kg administered intraperitoneally; 1, 5, 9 days of ip treatment relative to tumor inoculation; details: BDF1, Colon 26, ip, 216 h, route intraperitoneal
Mus musculus [17] = organism: Mus musculus; experiment: Cures is the number of survivors of the total treated mice (6) with P-388 leukemia, at 30 days.; procedure, shortened: as §2
Mus musculus [18] = experiment: Percent increase in median life span of BDF1 mice with advanced L-1210 leukemia at dose 50 mg/kg administered intraperitoneally; treatment day +2 iv; details: L1210
Mus musculus [19] = organism: Mus musculus; experiment: Cures is the number of survivors of the total treated mice (20) with B-16 melanoma, at 60 days.; procedure, shortened: as §3
Mus musculus [20] = organism: Mus musculus; experiment: Cures is the number of survivors of the total treated mice (5) with L-1210 leukemia, at 30 days.
Mus musculus [21] = organism: Mus musculus; experiment: Cures is the number of survivors of the total treated mice (24) with P-388 leukemia, at 30 days.; procedure, shortened: as §2
Mus musculus [22] = experiment: Percent increase in median life span of BDF1 mice with advanced B-16 melanoma at dose 25 mg/kg administered intraperitoneally; 5, 9, 13 days of ip treatment relative to tumor inoculation; details: B16, ip, 312 h, route intraperitoneal
Mus musculus [23] = experiment: Percent increase in median life span of BDF1 mice with B-16 melanoma at dose 12 mg/kg administered intraperitoneally; Range 144-145%, 1-9 days of ip treatment relative to tumor inoculation; details: BDF1, B16, ip, route intraperitoneal; procedure, shortened: as §1
Mus musculus [24] = experiment: Cures is the number of survivors of the total treated mice (6) with advanced L-1210 leukemia, at 30 days; treatment day +2 iv
Procedure, shortened: (§5)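 Advanced L-1210 leukemia, treated iv once on day +2 relative to tumor inoculation.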

Mus musculus [25] = organism: Mus musculus; experiment: Cures is the number of survivors of the total treated mice (10) with advanced B-16 melanoma, at 30 days.
Mus musculus [26] = organism: Mus musculus; experiment: Cures is the number of survivors of the total treated mice (26) with Colon 26, at 60 days.
Mus musculus [27] = experiment: Percent increase in median life span of BDF1 mice with L-1210 leukemia at dose 25 mg/kg administered intraperitoneally; 1, 5, 9 days of ip treatment relative to tumor inoculation; details: BDF1, L1210, ip, 216 h, route intraperitoneal; procedure, shortened: as §4
Mus musculus [28] = organism: Mus musculus; experiment: Cures is the number of survivors of the total treated mice (18) with P-388 leukemia, at 30 days.; procedure, shortened: as §2
Mus musculus [29] = organism: Mus musculus; experiment: Cures is the number of survivors of the total treated mice (10) with Colon 26, at 60 days.
Mus musculus [30] = experiment: Percent increase in median life span of BDF1 mice with B-16 melanoma at dose 3 mg/kg administered intraperitoneally; range 116-129%, 1-9 days of ip treatment relative to tumor inoculation; details: BDF1, B16, ip, route intraperitoneal; procedure, shortened: as §1
Mus musculus [31] = experiment: Percent increase in median life span of BDF1 mice with advanced B-16 melanoma at dose 6.2 mg/kg administered intraperitoneally; 5, 9, 13 days of ip treatment relative to tumor inoculation; details: B16, ip, 312 h, route intraperitoneal
Mus musculus [32] = organism: Mus musculus; experiment: Cures is the number of survivors of the total treated mice (6) with L-1210 leukemia, at 30 days.
Mus musculus [33] = experiment: Percent increase in median life span of BDF1 mice with L-1210 leukemia at dose 6.2 mg/kg administered intraperitoneally; 1, 5, 9 days of ip treatment relative to tumor inoculation; details: BDF1, L1210, ip, 216 h, route intraperitoneal; procedure, shortened: as §4
Mus musculus [34] = experiment: Percent increase in median life span of BDF1 mice with Colon 26 at dose 6.2 mg/kg administered intraperitoneally; 1, 5, 9 days of ip treatment relative to tumor inoculation; details: BDF1, Colon 26, ip, 216 h, route intraperitoneal
Mus musculus [35] = experiment: Percent increase in median life span of BDF1 mice with advanced B-16 melanoma at dose 12.5 mg/kg administered intraperitoneally; 5, 9, 13 days of ip treatment relative to tumor inoculation; details: BDF1, B16, ip, 312 h, route intraperitoneal
Mus musculus [36] = experiment: Percent increase in median life span of BDF1 mice with L-1210 leukemia at dose 12.5 mg/kg administered intraperitoneally; 1, 5, 9 days of ip treatment relative to tumor inoculation; details: BDF1, L1210, ip, 216 h, route intraperitoneal; procedure, shortened: as §4
Mus musculus [37] = organism: Mus musculus; experiment: Cures is the number of survivors of the total treated mice (10) with P-388 leukemia, at 30 days.; procedure, shortened: as §2
Mus musculus [38] = experiment: Percent increase in median life span of BDF1 mice with P-388 leukemia at dose 12.5 mg/kg administered intraperitoneally; 1, 5, 9 days of ip treatment relative to tumor inoculation; details: BDF1, P388, ip, 216 h, route intraperitoneal; procedure, shortened: as §4
Mus musculus [39] = organism: Mus musculus; experiment: Percent increase in median life span of BDF1 mice with advanced L-1210 leukemia
Mus musculus [40] = organism: Mus musculus; experiment: Cures is the number of survivors of the total treated mice (17) with L-1210 leukemia, at 30 days.
Mus musculus [41] = experiment: Cures is the number of survivors of the total treated mice (6) with advanced L-1210 leukemia; treatment day +2 iv; procedure, shortened: as §5
Mus musculus [42] = organism: Mus musculus; experiment: Cures is the number of survivors of the total treated mice (42) with P-388 leukemia, at 30 days.; procedure, shortened: as §2
Mus musculus [43] = experiment: Percent increase in median life span of BDF1 mice with B-16 melanoma at dose 6 mg/kg administered intraperitoneally; range 98-122%; 1-9 days of ip treatment relative to tumor inoculation; details: BDF1, B16, ip, route intraperitoneal; procedure, shortened: as §1
Mus musculus [44] = experiment: Percent increase in median life span of BDF1 mice with Colon 26 at dose 6.2 mg/kg administered intraperitoneally; Range is 114-150%; 1, 5, 9 days of ip treatment relative to tumor inoculation; details: BDF1, Colon 26, ip, 216 h, route intraperitoneal
Mus musculus [45] = organism: Mus musculus; experiment: Cures is the number of survivors of the total treated mice (20) with Colon 26, at 60 days.

N/C(S)=N/N=C/c1c2ccccc2c(/C=N/N=C(\N)S)c2ccccc12
ILS at 300 mg/kg (Mus musculus [1]): 71%
ILS at 300 mg/kg (Mus musculus [2]): 0%
Cures (Mus musculus [3]): 0

Cl.Cl.Clc1ccc2c(/C=N/NC3=NCCCN3)c3ccccc3c(/C=N/NC3=NCCCN3)c2c1
Cures (Mus musculus [4]): 6
ILS at 3.1 mg/kg (Mus musculus [5]): 175%
ILS at 6.2 mg/kg (Mus musculus [6]): 28%
ILS (Mus musculus [7]): <25%
ILS at 6.25 mg/kg (Mus musculus [8]): 127%
Cures (Mus musculus [9]): 0
ILS at 12.5 mg/kg (Mus musculus [10]): 80%
ILS at 3 mg/kg (Mus musculus [11]): 194%
Cures (Mus musculus [12]): 1
Inhibition (Mus musculus [13]): 16%

C/N=C(\N)N/N=C/c1c2ccccc2c(/C=N/N/C(N)=N/C)c2ccccc12
ILS at 25 mg/kg (Mus musculus [14]): 157%
ILS (Mus musculus [7]): 53%
ILS at 25 mg/kg (Mus musculus [15]): 108%
ILS at 12.5 mg/kg (Mus musculus [16]): 129%
Cures (Mus musculus [17]): 1
ILS at 50 mg/kg (Mus musculus [18]): 50%
Cures (Mus musculus [19]): 8
Cures (Mus musculus [20]): 0
Cures (Mus musculus [21]): 6
ILS at 25 mg/kg (Mus musculus [22]): 62%
ILS at 12 mg/kg (Mus musculus [23]): 145%
Cures (Mus musculus [24]): 0
Cures (Mus musculus [25]): 5
Cures (Mus musculus [26]): 2
Inhibition (Mus musculus [13]): 89%
ILS at 25 mg/kg (Mus musculus [27]): 62%

CN(C)C(=N)N/N=C/c1c2ccccc2c(/C=N/N=C(\N)N(C)C)c2ccccc12
Cures (Mus musculus [28]): 3
Cures (Mus musculus [29]): 1
ILS at 3 mg/kg (Mus musculus [30]): 125%
ILS at 6.25 mg/kg (Mus musculus [8]): 103%
ILS at 6.2 mg/kg (Mus musculus [31]): 41%
Cures (Mus musculus [19]): 2
Cures (Mus musculus [32]): 0
Cures (Mus musculus [25]): 2
ILS at 6.2 mg/kg (Mus musculus [33]): 100%
ILS at 6.2 mg/kg (Mus musculus [34]): 167%

C(=N\NC1=NCCN1)/c1c2ccccc2c(/C=N/NC2=NCCN2)c2ccccc12 [BISANTRENE]
ILS at 12.5 mg/kg (Mus musculus [35]): 54%
ILS at 12.5 mg/kg (Mus musculus [36]): 62%
Cures (Mus musculus [37]): 2
ILS at 12.5 mg/kg (Mus musculus [38]): 137%
ILS (Mus musculus [39]): 48%
ILS (Mus musculus [7]): <25%
Cures (Mus musculus [40]): 0
Cures (Mus musculus [17]): 0
Cures (Mus musculus [19]): 2
Cures (Mus musculus [41]): 0
Cures (Mus musculus [42]): 17
ILS at 12.5 mg/kg (Mus musculus [10]): 76%
ILS at 6 mg/kg (Mus musculus [43]): 122%
ILS at 6.2 mg/kg (Mus musculus [44]): 114%
Cures (Mus musculus [25]): 2
Inhibition (Mus musculus [13]): 20%
Cures (Mus musculus [45]): 6
